Laboratory results: ChEMBL document CHEMBL4177755, “Combating Drug-Resistant Fungi with Novel Imperfectly Amphipathic Palindromic Peptides” (J Med Chem, 2018)

How the values were obtained:
[1] = system: Escherichia coli; assay: Antibacterial activity against Escherichia coli ATCC 25922 after 18 hrs in presence of CaCl2 by broth dilution method; format: functional; details: ATCC 25922, 18 h
[2] = system: Candida albicans; assay: Fungicidal activity against fluconazole-resistant Candida albicans 17546 after 96 hrs; format: functional; details: Candida albicans, 17546, 96 h; read-out: MFC99.9
In short: (§1)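 After the 48 h, 28 °C broth microdilution in MOPS-buffered RPMI 1640 (inoculum (0.5−1) × 10^3 CFU/mL), 50 μL from each well was plated on YM agar for a further 48 h at 28 °C. MFC is the lowest concentration killing at least 99.9% of cells. Triplicate, three biological replicates.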

[3] = system: Escherichia coli; assay: Antibacterial activity against Escherichia coli 1005 after 24 hrs; format: functional; details: Escherichia coli, 1005, 24 h
In short: (§2)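 Broth microdilution. Mid-log bacteria in MHB at a final (0.5−1) × 10^5 CFU/mL were mixed with equal volumes of peptide serially diluted in 0.2% BSA. Plates were incubated 24 h at 37 °C and read at A492. MIC is the lowest concentration inhibiting 95% of growth. Each test was repeated at least 3 times.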

[4] = system: Candida albicans; assay: Fungicidal activity against Candida albicans SP3876 after 96 hrs; format: functional; details: SP3876, 96 h, read-out: MFC99.9; in short: as §1
[5] = system: Escherichia coli; assay: Antibacterial activity against Escherichia coli ATCC 25922 after 18 hrs in presence of KCl by broth dilution method; format: functional; details: ATCC 25922, 18 h
[6] = system: Candida tropicalis; assay: Fungicidal activity against Candida tropicalis cgmcc 2.1975 after 96 hrs; format: functional; details: cgmcc 2.1975, 96 h, read-out: MFC99.9
In short: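 Wells from the 48 h, 28 °C RPMI 1640/MOPS microdilution plates were plated on YM agar and incubated a further 48 h at 28 °C. MFC is the lowest concentration killing at least 99.9% of cells. Run in triplicate with three biological replicates.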

[7] = system: Candida albicans; assay: Antifungal activity against Candida albicans SP3931 after 48 hrs by broth microdilution method; format: functional; details: SP3931, 48 h
In short: (§3)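 Modified CLSI M27-A2 broth microdilution. Yeast at (0.5−1) × 10^3 CFU/mL in MOPS-buffered RPMI 1640 was mixed 1:1 with peptide serially diluted in 0.2% BSA and incubated 48 h at 28 °C. Absorbance was read at 492 nm; MIC is the lowest concentration inhibiting 95% of growth. Triplicate, three biological replicates.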

[8] = system: Escherichia coli; assay: Antibacterial activity against Escherichia coli ATCC 25922 after 18 hrs in presence of MgCl2 by broth dilution method; format: functional; details: ATCC 25922, 18 h
[9] = system: Candida albicans; assay: Antifungal activity against Candida albicans 58288 after 48 hrs by broth microdilution method; format: functional; details: Candida albicans, 58288, 48 h; in short: as §3
[10] = system: Erythrocyte; assay: Hemolytic activity in human RBC after 1 hr; format: ADME, cell-based
In short: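 Fresh human erythrocytes, diluted 10-fold in PBS pH 7.4, were mixed with equal volumes of peptide and held 1 h at 37 °C. After centrifugation at 1000g, supernatant hemoglobin was read at 576 nm. PBS set 0% and 0.1% Triton X-100 set 100% lysis. MHC is the concentration causing 10% hemolysis. At least three experiments were run, each in technical triplicate.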

[11] = system: Candida parapsilosis; assay: Antifungal activity against Candida parapsilosis cgmcc 2.3989 after 48 hrs by broth microdilution method; format: functional; details: Lodderomyces parapsilosis, cgmcc 2.3989, 48 h
In short: (§4)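 Modified CLSI M27-A2 broth microdilution. Yeast were suspended in MOPS-buffered RPMI 1640 at a final (0.5−1) × 10^3 CFU/mL and mixed 1:1 with peptide serially diluted in 0.2% BSA. Plates were incubated 48 h at 28 °C and read at A492. MIC is the lowest concentration giving 95% inhibition. Run in triplicate with three biological replicates.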

[12] = system: Candida albicans; assay: Antifungal activity against Candida albicans SP3903 after 48 hrs by broth microdilution method; format: functional; details: SP3903, 48 h; in short: as §3
[13] = Bactericidal activity against Salmonella pullorum ATCC 7913; format: functional, Salmonella enterica subsp. enterica serovar Pullorum; details: Salmonella enterica, read-out: MBC99.9
In short: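 Wells from the 24 h, 37 °C MHB microdilution plates (bacteria at a final (0.5−1) × 10^5 CFU/mL; peptide diluted in 0.2% BSA) were plated on agar and incubated overnight. MBC is the lowest concentration killing >99.9% of cells. Each test was reproduced at least 3 times.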

[14] = system: Candida albicans; assay: Antifungal activity against Candida albicans cgmcc 2.2086 in presence of NaCl by broth dilution method; format: functional
[15] = system: Pichia kudriavzevii; assay: Antifungal activity against Candida krusei cgmcc 2.1857 after 48 hrs by broth microdilution method; format: functional; details: cgmcc 2.1857, 48 h; in short: as §4
[16] = system: Candida albicans; assay: Fungicidal activity against Candida albicans isolated from alveolar fluid after 96 hrs; format: functional; details: read-out: MFC99.9; in short: as §1
[17] = system: Salmonella typhimurium; assay: Antibacterial activity against Salmonella typhimurium ATCC 14028 after 24 hrs; format: functional, Salmonella enterica subsp. enterica serovar Typhimurium; details: Salmonella enterica, ATCC 14028, 24 h; in short: as §2
[18] = system: Candida albicans; assay: Antifungal activity against fluconazole-resistant Candida albicans 56452 after 48 hrs by broth microdilution method; format: functional; details: Candida albicans, 56452, 48 h; in short: as §3
[19] = system: Candida albicans; assay: Fungicidal activity against Candida albicans cgmcc 2.2086 after 96 hrs; format: functional; details: cgmcc 2.2086, 96 h, read-out: MFC99.9; in short: as §1
[20] = system: Candida albicans; assay: Fungicidal activity against Candida albicans SP3931 after 96 hrs; format: functional; details: SP3931, 96 h, read-out: MFC99.9; in short: as §1
[21] = system: Candida albicans; assay: Fungicidal activity against fluconazole-resistant Candida albicans 56214 after 96 hrs; format: functional; details: Candida albicans, 56214, 96 h; read-out: MFC99.9; in short: as §1
[22] = system: Candida albicans; assay: Antifungal activity against fluconazole-resistant Candida albicans 17546 after 48 hrs by broth microdilution method; format: functional; details: Candida albicans, 17546, 48 h; in short: as §3
[23] = system: Candida albicans; assay: Antifungal activity against Candida albicans SP3902 after 48 hrs by broth microdilution method; format: functional; details: SP3902, 48 h; in short: as §3
[24] = Cytotoxicity against mouse RAW264.7 cells assessed as cell viability at 2 to 64 uM after 24 hrs by MTT assay relative to control; format: cell-based; details: read-out: Activity
In short: (§5)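 MTT viability assay. RAW264.7 or HEK293T cells at (1.0−2.0) × 10^5 per well were exposed to a peptide concentration series for 24 h at 37 °C in 5% CO2. MTT was then added at 0.5 mg/mL final for 4 h; formazan was dissolved in DMSO and read at 570 nm. Results average three independent trials.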

[25] = system: Staphylococcus aureus; assay: Antibacterial activity against Staphylococcus aureus ATCC 25923 after 24 hrs; format: functional; details: ATCC 25923, 24 h
In short: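 Modified NCCLS broth microdilution. Mid-log bacteria at (0.5−1) × 10^5 CFU/mL in MHB were mixed 1:1 with peptide serially diluted in 0.2% BSA and incubated 24 h at 37 °C. Absorbance was read at 492 nm; MIC is the lowest concentration inhibiting 95% of growth. At least 3 repeats.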

[26] = system: Candida albicans; assay: Antifungal activity against Candida albicans SP3876 after 48 hrs by broth microdilution method; format: functional; details: SP3876, 48 h; in short: as §3
[27] = Cytotoxicity against HEK293T cells assessed as cell viability at 2 to 64 uM after 24 hrs by MTT assay relative to control; format: cell-based, HEK-293T; details: human, read-out: Activity; in short: as §5

Row | Substance | MIC [1] [µM] | MFC [2] [µM] | MIC95 [3] [µM] | MFC [4] [µM] | MIC [5] [µM] | MFC [6] [µM] | MIC95 [7] [µM] | MIC [8] [µM] | MIC95 [9] [µM] | HC10 [10] [µM] | MIC95 [11] [µM] | MIC95 [12] [µM] | MBC [13] [µM] | MIC [14] [µM] | MIC95 [15] [µM] | MFC [16] [µM] | MIC95 [17] [µM] | MIC95 [18] [µM] | MFC [19] [µM] | MFC [20] [µM] | also measured
1 | H-RIRIIIRIR-NH2 | 16 | 2 | 4 | 1 | 8 | 4 | 4 | 8 | 2 | > 128 | 8 | 2 | 16 | 16 | 2 | 8 | 4 | 4 | 8 | 8 | MFC [21]: 4 µM; MIC95 [22]: 2 µM; MIC95 [23]: 2 µM; viability at 24 h, up to 64 µM [24]: 70 to 80%; MIC95 [25]: 4 µM; MIC95 [26]: 1 µM; viability at 24 h, up to 64 µM [27]: 70 to 80%
2 | H-RLLRRLRRLLR-NH2 | 8 | 16 | 4 | 8 | 4 | 4 | 8 | 2 | 4 | > 128 | 8 | 4 | 32 | 16 | 4 | 16 | 8 | 8 | 16 | 8 | MFC [21]: 16 µM; MIC95 [22]: 8 µM; MIC95 [23]: 4 µM; viability at 24 h, up to 64 µM [24]: 70 to 80%; MIC95 [25]: 8 µM; MIC95 [26]: 4 µM; viability at 24 h, up to 64 µM [27]: 70 to 80%
3 | H-RLRLLLRLR-NH2 | 8 | 16 | 4 | 4 | 4 | 4 | 8 | 4 | 8 | > 128 | > 64 | 8 | 8 | 32 | 8 | 16 | 4 | 8 | 16 | 16 | MFC [21]: 16 µM; MIC95 [22]: 16 µM; MIC95 [23]: 4 µM; viability at 24 h, up to 64 µM [24]: 70 to 80%; MIC95 [25]: 8 µM; MIC95 [26]: 4 µM; viability at 24 h, up to 64 µM [27]: 70 to 80%
